Measured values as given in ChEMBL document CHEMBL1177842, “New 6-amino-[1,2,4]triazolo[3,4-b][1,3,4]thiadiazines and [1,2,4]triazolo[3,4-b] [1,3,4]thiadiazin-6-ones: synthesis, characterization and antibacterial activity evaluation” (2010).
Values after ≈ are worked out from the molar mass of the structure shown. Active and inactive are the calls of the source. No cut-off for these calls is given here.

Experiments:
Format in all cases: functional
Escherichia coli = assay: Antibacterial activity against Escherichia coli ATCC 25922 after 24 hrs by broth microdilution technique; settings: ATCC 25922, 24 h
How it was run: (§1)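 MIC by broth microdilution following NCCLS recommendations. Strains were grown in Mueller-Hinton broth and the inoculum was 5 × 10^5 cfu in 1 mL. Compounds were dissolved in DMSO and serially diluted in tubes to final concentrations of 1024 down to 2 µg/mL. 24 h old inoculum was added. After 35 °C for 24 h, the MIC was the lowest concentration inhibiting visible growth. Tetracycline and ampicillin served as standards.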

[1] = tested on: Staphylococcus epidermidis; assay: Antibacterial activity against Staphylococcus epidermidis ATCC 14990 after 24 hrs by broth microdilution technique; settings: ATCC 14990, 24 h; how it was run: as §1
Pseudomonas aeruginosa = assay: Antibacterial activity against Pseudomonas aeruginosa ATCC 9027 after 24 hrs by broth microdilution technique; how it was run: as §1
Staphylococcus aureus = assay: Antibacterial activity against Staphylococcus aureus ATCC 25923 after 24 hrs by broth microdilution technique; settings: ATCC 25923, 24 h; how it was run: as §1
Citrobacter freundii = assay: Antibacterial activity against Citrobacter freundii […] after 24 hrs by broth microdilution technique; how it was run: as §1
Enterococcus faecalis = assay: Antibacterial activity against Enterococcus faecalis ATCC 29212 after 24 hrs by broth microdilution technique; settings: ATCC 29212, 24 h; how it was run: as §1
Bacillus cereus = assay: Antibacterial activity against Bacillus cereus ATCC 13061 after 24 hrs by broth microdilution technique; how it was run: as §1
Acinetobacter baumannii = assay: Antibacterial activity against Acinetobacter baumannii ATCC 19606 after 24 hrs by broth microdilution technique; how it was run: as §1
Enterobacter cloacae = assay: Antibacterial activity against Enterobacter cloacae ATCC 49141 after 24 hrs by broth microdilution technique; how it was run: as §1

Compound | MIC (Escherichia coli) | MIC [1] | MIC (Pseudomonas aeruginosa; ATCC 9027, 24 h) | MIC (Staphylococcus aureus) | MIC (Citrobacter freundii) | MIC (Enterococcus faecalis) | MIC (Bacillus cereus; ATCC 13061, 24 h) | MIC (Acinetobacter baumannii; ATCC 19606, 24 h) | MIC (Enterobacter cloacae; ATCC 49141, 24 h) | MIC (Enterobacter cloacae) | MIC (Pseudomonas aeruginosa) | MIC (Bacillus cereus) | MIC (Acinetobacter baumannii)
O=C1CSc2nnc(-c3ccc(S(=O)(=O)c4ccc(Cl)cc4)cc3)n2N1 | 128 µg/mL (≈ 315 µM) | 256 µg/mL (≈ 629 µM) | 128 µg/mL (≈ 315 µM) | 256 µg/mL (≈ 629 µM) | 512 µg/mL (≈ 1260 µM) | 512 µg/mL (≈ 1260 µM) | 1020 µg/mL (≈ 2520 µM) | 256 µg/mL (≈ 629 µM) | 512 µg/mL (≈ 1260 µM) |  |  |  | 
Nn1c(-c2ccc(S(=O)(=O)c3ccccc3)cc2)n[nH]c1=S | 512 µg/mL (≈ 1540 µM) | 128 µg/mL (≈ 385 µM) | 512 µg/mL (≈ 1540 µM) | 512 µg/mL (≈ 1540 µM) | 512 µg/mL (≈ 1540 µM) | 1020 µg/mL (≈ 3080 µM) | 1020 µg/mL (≈ 3080 µM) | 512 µg/mL (≈ 1540 µM) | 512 µg/mL (≈ 1540 µM) |  |  |  | 
Nn1c(-c2ccc(S(=O)(=O)c3ccc(Cl)cc3)cc2)n[nH]c1=S | 1020 µg/mL (≈ 2790 µM) | 512 µg/mL (≈ 1400 µM) | 128 µg/mL (≈ 349 µM) | 512 µg/mL (≈ 1400 µM) | 512 µg/mL (≈ 1400 µM) | 1020 µg/mL (≈ 2790 µM) | 1020 µg/mL (≈ 2790 µM) | 128 µg/mL (≈ 349 µM) | 512 µg/mL (≈ 1400 µM) |  |  |  | 
Nn1c(SCC(=O)O)nnc1-c1ccc(S(=O)(=O)c2ccc(Cl)cc2)cc1 | 64 µg/mL (≈ 151 µM) | 256 µg/mL (≈ 603 µM) | 256 µg/mL (≈ 603 µM) | 128 µg/mL (≈ 301 µM) | 512 µg/mL (≈ 1210 µM) | 256 µg/mL (≈ 603 µM) | 1020 µg/mL (≈ 2410 µM) | 1020 µg/mL (≈ 2410 µM) | 1020 µg/mL (≈ 2410 µM) |  |  |  | 
CN(C)[C@@H]1C(O)=C(C(N)=O)C(=O)[C@@]2(O)C(O)=C3C(=O)c4c(O)cccc4[C@@](C)(O)[C@H]3C[C@@H]12 [TETRACYCLINE] | 2 µg/mL (≈ 4.5 µM) | 32 µg/mL (≈ 72 µM) | 16 µg/mL (≈ 36 µM) | < 2 µg/mL | 2 µg/mL (≈ 4.5 µM) | 32 µg/mL (≈ 72 µM) | < 2 µg/mL | 2 µg/mL (≈ 4.5 µM) |  | inactive |  |  | 
Nn1c(SCC(=O)O)nnc1-c1ccc(S(=O)(=O)c2ccccc2)cc1 | 64 µg/mL (≈ 164 µM) | 128 µg/mL (≈ 328 µM) | 256 µg/mL (≈ 656 µM) | 256 µg/mL (≈ 656 µM) | 512 µg/mL (≈ 1310 µM) | 512 µg/mL (≈ 1310 µM) | 1020 µg/mL (≈ 2620 µM) | 1020 µg/mL (≈ 2620 µM) | 1020 µg/mL (≈ 2620 µM) |  |  |  | 
O=C1CSc2nnc(-c3ccc(S(=O)(=O)c4ccc(Br)cc4)cc3)n2N1 | 128 µg/mL (≈ 284 µM) | 1020 µg/mL (≈ 2270 µM) | 128 µg/mL (≈ 284 µM) | 1020 µg/mL (≈ 2270 µM) | 512 µg/mL (≈ 1130 µM) | 1020 µg/mL (≈ 2270 µM) | 1020 µg/mL (≈ 2270 µM) | 256 µg/mL (≈ 567 µM) | 512 µg/mL (≈ 1130 µM) |  |  |  | 
Nn1c(SCC(=O)Nc2ccccc2)nnc1-c1ccc(S(=O)(=O)c2ccc(Br)cc2)cc1 | 256 µg/mL (≈ 470 µM) | 256 µg/mL (≈ 470 µM) | 128 µg/mL (≈ 235 µM) | 64 µg/mL (≈ 118 µM) | 1020 µg/mL (≈ 1880 µM) | 1020 µg/mL (≈ 1880 µM) | 512 µg/mL (≈ 940 µM) | 1020 µg/mL (≈ 1880 µM) | 256 µg/mL (≈ 470 µM) |  |  |  | 
O=C1CSc2nnc(-c3ccc(S(=O)(=O)c4ccccc4)cc3)n2N1 | 128 µg/mL (≈ 344 µM) | 32 µg/mL (≈ 85.9 µM) | 128 µg/mL (≈ 344 µM) | 512 µg/mL (≈ 1370 µM) | 512 µg/mL (≈ 1370 µM) | 1020 µg/mL (≈ 2750 µM) | 1020 µg/mL (≈ 2750 µM) | 256 µg/mL (≈ 687 µM) | 512 µg/mL (≈ 1370 µM) |  |  |  | 
Nn1c(SCC(=O)Nc2ccccc2)nnc1-c1ccc(S(=O)(=O)c2ccc(Cl)cc2)cc1 | 128 µg/mL (≈ 256 µM) | 256 µg/mL (≈ 512 µM) | 32 µg/mL (≈ 64 µM) | 128 µg/mL (≈ 256 µM) | 512 µg/mL (≈ 1020 µM) | 1020 µg/mL (≈ 2050 µM) | 1020 µg/mL (≈ 2050 µM) | 1020 µg/mL (≈ 2050 µM) | 512 µg/mL (≈ 1020 µM) |  |  |  | 
O=S(=O)(c1ccc(Cl)cc1)c1ccc(-c2nnc3n2N=C(Nc2ccccc2)CS3)cc1 | 128 µg/mL (≈ 266 µM) | 1020 µg/mL (≈ 2120 µM) | 64 µg/mL (≈ 133 µM) | 256 µg/mL (≈ 531 µM) | 128 µg/mL (≈ 266 µM) | 1020 µg/mL (≈ 2120 µM) | 1020 µg/mL (≈ 2120 µM) | 512 µg/mL (≈ 1060 µM) | 1020 µg/mL (≈ 2120 µM) |  |  |  | 
Nn1c(SCC(=O)O)nnc1-c1ccc(S(=O)(=O)c2ccc(Br)cc2)cc1 | 64 µg/mL (≈ 136 µM) | 512 µg/mL (≈ 1090 µM) | 256 µg/mL (≈ 545 µM) | 512 µg/mL (≈ 1090 µM) | 512 µg/mL (≈ 1090 µM) | 512 µg/mL (≈ 1090 µM) | 1020 µg/mL (≈ 2180 µM) | 1020 µg/mL (≈ 2180 µM) | 1020 µg/mL (≈ 2180 µM) |  |  |  | 
O=c1[nH]n2c(-c3ccc(S(=O)(=O)c4ccc(Br)cc4)cc3)nnc2sc1=O | 512 µg/mL (≈ 1100 µM) | 512 µg/mL (≈ 1100 µM) | 64 µg/mL (≈ 138 µM) | 64 µg/mL (≈ 138 µM) | 512 µg/mL (≈ 1100 µM) | 1020 µg/mL (≈ 2200 µM) | 1020 µg/mL (≈ 2200 µM) | 1020 µg/mL (≈ 2200 µM) | 512 µg/mL (≈ 1100 µM) |  |  |  | 
Nn1c(S)nnc1-c1ccc(S(=O)(=O)c2ccc(Br)cc2)cc1 | 1020 µg/mL (≈ 2490 µM) | 512 µg/mL (≈ 1240 µM) | 512 µg/mL (≈ 1240 µM) | 512 µg/mL (≈ 1240 µM) | 512 µg/mL (≈ 1240 µM) | 1020 µg/mL (≈ 2490 µM) | 1020 µg/mL (≈ 2490 µM) | 128 µg/mL (≈ 311 µM) | 512 µg/mL (≈ 1240 µM) |  |  |  | 
CCOC(=O)C1Sc2nnc(-c3ccc(S(=O)(=O)c4ccc(Cl)cc4)cc3)n2NC1=O (configuration not stated) | 512 µg/mL (≈ 1070 µM) | 1020 µg/mL (≈ 2140 µM) | 128 µg/mL (≈ 267 µM) | 1020 µg/mL (≈ 2140 µM) | 512 µg/mL (≈ 1070 µM) | 1020 µg/mL (≈ 2140 µM) | 1020 µg/mL (≈ 2140 µM) | 1020 µg/mL (≈ 2140 µM) | 512 µg/mL (≈ 1070 µM) |  |  |  | 
CC1(C)S[C@@H]2[C@H](NC(=O)[C@H](N)c3ccccc3)C(=O)N2[C@H]1C(=O)O [AMPICILLIN] |  | < 2 µg/mL |  | < 2 µg/mL | 2 µg/mL (≈ 5.72 µM) | < 2 µg/mL |  |  |  | inactive | inactive | inactive | inactive
O=S(=O)(c1ccc(Br)cc1)c1ccc(-c2nnc3n2N=C(Nc2ccccc2)CS3)cc1 | 256 µg/mL (≈ 486 µM) | 1020 µg/mL (≈ 1950 µM) | 256 µg/mL (≈ 486 µM) | 1020 µg/mL (≈ 1950 µM) | 512 µg/mL (≈ 973 µM) | 1020 µg/mL (≈ 1950 µM) | 512 µg/mL (≈ 973 µM) | 512 µg/mL (≈ 973 µM) | 512 µg/mL (≈ 973 µM) |  |  |  | 
